Measured values from ChEMBL document CHEMBL1135850, “P1 Phenethyl peptide boronic acid inhibitors of HCV NS3 protease” (Bioorg Med Chem Lett, 2002).
Peptide text beside a SMILES is read from it. * marks the point of attachment. X3 = CC1(C)[C@@H]2C[C@H]3OB([C@H](CCc4cccc(C(F)(F)F)c4)N*)O[C@@]3(C)[C@H]1C2; X4 = CC1(C)[C@@H]2C[C@H]3OB([C@H](CCc4cccc(F)c4)N*)O[C@@]3(C)[C@H]1C2; X1 = CC1(C)[C@@H]2C[C@H]3OB([C@H](CCc4ccccc4F)N*)O[C@@]3(C)[C@H]1C2; X6 = CC1(C)[C@@H]2C[C@H]3OB([C@H](CCCc4ccccc4)N*)O[C@@]3(C)[C@H]1C2; X15 = CC1(C)[C@@H]2C[C@H]3OB([C@H](Cc4ccccc4)N*)O[C@@]3(C)[C@H]1C2; X12 = CC(C)CC[C@H](N*)B1O[C@@H]2C[C@@H]3C[C@@H](C3(C)C)[C@]2(C)O1; X9 = CC1(C)[C@@H]2C[C@H]3OB([C@@H](N*)c4ccccc4)O[C@@]3(C)[C@H]1C2; X11 = CCCCCC[C@H](N*)B1O[C@@H]2C[C@@H]3C[C@@H](C3(C)C)[C@]2(C)O1; X13 = CCCCC[C@H](N*)B1O[C@@H]2C[C@@H]3C[C@@H](C3(C)C)[C@]2(C)O1; X14 = CCCC[C@H](N*)B1O[C@@H]2C[C@@H]3C[C@@H](C3(C)C)[C@]2(C)O1

biological target: NS3 (Hepatitis C virus, UniProt A3EZJ3); experiment: Binding affinity against Hepatitis C virus NS3 protease; parameters: species or system Hepacivirus hominis
Procedure, shortened: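 Continuous fluorescence assay with 4 nM NS3 protease plus NS4A cofactor peptide, in 50 mM Tris pH 7.0, 5 mM DTT, 50% glycerol, 2% CHAPS. Serially diluted inhibitors, given as boronic acid pinanediol esters, were preincubated with enzyme for 15 min. The reaction was started with the FRET ester substrate Ac-DED(EDANS)EEAbuψ[COO]ASK(DABCYL)-NH2 at ambient temperature and read at excitation 360 nm, emission 530 nm.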

SMILES | Ki [nM]
CC(C)[C@H](NC(=O)[C@H](CCC(=O)O)NC(=O)[C@@H](N)CC(=O)O)C(=O)N[C@H](C(=O)N1CCC[C@H]1C(=O)N[C@@H](CCc1cccc(C(F)(F)F)c1)B1O[C@@H]2C[C@@H]3C[C@@H](C3(C)C)[C@]2(C)O1)C(C)C (H-DEVVP-X3) | 25
CCCCCC[C@H](NC(=O)[C@@H]1CCCN1C(=O)[C@@H](NC(=O)[C@@H](NC(=O)[C@H](CCC(=O)O)NC(=O)[C@@H](N)CC(=O)O)C(C)C)C(C)C)B1O[C@@H]2C[C@@H]3C[C@@H](C3(C)C)[C@]2(C)O1 (H-DEVVP-X11) | 13
CC(C)CC[C@H](NC(=O)[C@@H]1CCCN1C(=O)[C@@H](NC(=O)[C@@H](NC(=O)[C@H](CCC(=O)O)NC(=O)[C@@H](N)CC(=O)O)C(C)C)C(C)C)B1O[C@@H]2C[C@@H]3C[C@@H](C3(C)C)[C@]2(C)O1 (H-DEVVP-X12) | 39
CC(C)[C@H](NC(=O)[C@H](CCC(=O)O)NC(=O)[C@@H](N)CC(=O)O)C(=O)N[C@H](C(=O)N1CCC[C@H]1C(=O)N[C@@H](CCc1ccccc1)B1O[C@@H]2C[C@@H]3C[C@@H](C3(C)C)[C@]2(C)O1)C(C)C | 8
CC(C)[C@H](NC(=O)[C@H](CCC(=O)O)NC(=O)[C@@H](N)CC(=O)O)C(=O)N[C@H](C(=O)N1CCC[C@H]1C(=O)N[C@@H](CCCCc1ccccc1)B1O[C@@H]2C[C@@H]3C[C@@H](C3(C)C)[C@]2(C)O1)C(C)C | 10
CC(C)C[C@H](NC(=O)[C@@H]1CCCN1C(=O)[C@@H](NC(=O)[C@@H](NC(=O)[C@H](CCC(=O)O)NC(=O)[C@@H](N)CC(=O)O)C(C)C)C(C)C)B1O[C@@H]2C[C@@H]3C[C@@H](C3(C)C)[C@]2(C)O1 | 8
CC(C)[C@H](NC(=O)[C@H](CCC(=O)O)NC(=O)[C@@H](N)CC(=O)O)C(=O)N[C@H](C(=O)N1CCC[C@H]1C(=O)N[C@@H](CCc1ccccc1F)B1O[C@@H]2C[C@@H]3C[C@@H](C3(C)C)[C@]2(C)O1)C(C)C (H-DEVVP-X1) | 18
Cc1cccc(CC[C@H](NC(=O)[C@@H]2CCCN2C(=O)[C@@H](NC(=O)[C@@H](NC(=O)[C@H](CCC(=O)O)NC(=O)[C@@H](N)CC(=O)O)C(C)C)C(C)C)B2O[C@@H]3C[C@@H]4C[C@@H](C4(C)C)[C@]3(C)O2)c1 | 34
CCCC[C@H](NC(=O)[C@@H]1CCCN1C(=O)[C@@H](NC(=O)[C@@H](NC(=O)[C@H](CCC(=O)O)NC(=O)[C@@H](N)CC(=O)O)C(C)C)C(C)C)B1O[C@@H]2C[C@@H]3C[C@@H](C3(C)C)[C@]2(C)O1 (H-DEVVP-X14) | 11
CC(C)[C@H](NC(=O)[C@H](CCC(=O)O)NC(=O)[C@@H](N)CC(=O)O)C(=O)N[C@H](C(=O)N1CCC[C@H]1C(=O)N[C@@H](CCCc1ccccc1)B1O[C@@H]2C[C@@H]3C[C@@H](C3(C)C)[C@]2(C)O1)C(C)C (H-DEVVP-X6) | 200
Cc1ccc(CC[C@H](NC(=O)[C@@H]2CCCN2C(=O)[C@@H](NC(=O)[C@@H](NC(=O)[C@H](CCC(=O)O)NC(=O)[C@@H](N)CC(=O)O)C(C)C)C(C)C)B2O[C@@H]3C[C@@H]4C[C@@H](C4(C)C)[C@]3(C)O2)cc1 | 17
CC(C)[C@H](NC(=O)[C@H](CCC(=O)O)NC(=O)[C@@H](N)CC(=O)O)C(=O)N[C@H](C(=O)N1CCC[C@H]1C(=O)N[C@H](B1O[C@@H]2C[C@@H]3C[C@@H](C3(C)C)[C@]2(C)O1)c1ccccc1)C(C)C (H-DEVVP-X9) | 900
CC(C)[C@H](NC(=O)[C@H](CCC(=O)O)NC(=O)[C@@H](N)CC(=O)O)C(=O)N[C@H](C(=O)N1CCC[C@H]1C(=O)N[C@@H](Cc1ccccc1)B1O[C@@H]2C[C@@H]3C[C@@H](C3(C)C)[C@]2(C)O1)C(C)C (H-DEVVP-X15) | 500
CC(C)[C@H](NC(=O)[C@H](CCC(=O)O)NC(=O)[C@@H](N)CC(=O)O)C(=O)N[C@H](C(=O)N1CCC[C@H]1C(=O)N[C@@H](CCc1cccc(F)c1)B1O[C@@H]2C[C@@H]3C[C@@H](C3(C)C)[C@]2(C)O1)C(C)C (H-DEVVP-X4) | 9
CC(C)[C@H](NC(=O)[C@H](CCC(=O)O)NC(=O)[C@@H](N)CC(=O)O)C(=O)N[C@H](C(=O)N1CCC[C@H]1C(=O)N[C@@H](CCc1ccc(O)cc1)B1O[C@@H]2C[C@@H]3C[C@@H](C3(C)C)[C@]2(C)O1)C(C)C | 8
CCCCC[C@H](NC(=O)[C@@H]1CCCN1C(=O)[C@@H](NC(=O)[C@@H](NC(=O)[C@H](CCC(=O)O)NC(=O)[C@@H](N)CC(=O)O)C(C)C)C(C)C)B1O[C@@H]2C[C@@H]3C[C@@H](C3(C)C)[C@]2(C)O1 (H-DEVVP-X13) | 12

Next, values leading:

Ki [nM] | SMILES
8 | CC[C@H](NC(=O)[C@@H]1CCCN1C(=O)[C@@H](NC(=O)[C@@H](NC(=O)[C@H](CCC(=O)O)NC(=O)[C@@H](N)CC(=O)O)C(C)C)C(C)C)B1O[C@@H]2C[C@@H]3C[C@@H](C3(C)C)[C@]2(C)O1
7 | CC(C)[C@H](NC(=O)[C@H](CCC(=O)O)NC(=O)[C@@H](N)CC(=O)O)C(=O)N[C@H](C(=O)N1CCC[C@H]1C(=O)N[C@@H](CCc1ccc(-c2ccccc2)cc1)B1O[C@@H]2C[C@@H]3C[C@@H](C3(C)C)[C@]2(C)O1)C(C)C
7 | CC(C)CCC[C@H](NC(=O)[C@@H]1CCCN1C(=O)[C@@H](NC(=O)[C@@H](NC(=O)[C@H](CCC(=O)O)NC(=O)[C@@H](N)CC(=O)O)C(C)C)C(C)C)B1O[C@@H]2C[C@@H]3C[C@@H](C3(C)C)[C@]2(C)O1
6 | CC(C)[C@H](NC(=O)[C@H](CCC(=O)O)NC(=O)[C@@H](N)CC(=O)O)C(=O)N[C@H](C(=O)N1CCC[C@H]1C(=O)N[C@@H](CCc1ccc(F)cc1)B1O[C@@H]2C[C@@H]3C[C@@H](C3(C)C)[C@]2(C)O1)C(C)C
5 | CC(C)c1ccc(CC[C@H](NC(=O)[C@@H]2CCCN2C(=O)[C@@H](NC(=O)[C@@H](NC(=O)[C@H](CCC(=O)O)NC(=O)[C@@H](N)CC(=O)O)C(C)C)C(C)C)B2O[C@@H]3C[C@@H]4C[C@@H](C4(C)C)[C@]3(C)O2)cc1
4 | CC(C)[C@H](NC(=O)[C@H](CCC(=O)O)NC(=O)[C@@H](N)CC(=O)O)C(=O)N[C@H](C(=O)N1CCC[C@H]1C(=O)N[C@@H](CCc1ccc(Br)cc1)B1O[C@@H]2C[C@@H]3C[C@@H](C3(C)C)[C@]2(C)O1)C(C)C
3 | CC(C)[C@H](NC(=O)[C@H](CCC(=O)O)NC(=O)[C@@H](N)CC(=O)O)C(=O)N[C@H](C(=O)N1CCC[C@H]1C(=O)N[C@@H](CCc1ccc(Oc2ccccc2)cc1)B1O[C@@H]2C[C@@H]3C[C@@H](C3(C)C)[C@]2(C)O1)C(C)C
3 | CC(C)[C@H](NC(=O)[C@H](CCC(=O)O)NC(=O)[C@@H](N)CC(=O)O)C(=O)N[C@H](C(=O)N1CCC[C@H]1C(=O)N[C@@H](CCc1ccc(C(C)(C)C)cc1)B1O[C@@H]2C[C@@H]3C[C@@H](C3(C)C)[C@]2(C)O1)C(C)C
3 | COc1ccc(CC[C@H](NC(=O)[C@@H]2CCCN2C(=O)[C@@H](NC(=O)[C@@H](NC(=O)[C@H](CCC(=O)O)NC(=O)[C@@H](N)CC(=O)O)C(C)C)C(C)C)B2O[C@@H]3C[C@@H]4C[C@@H](C4(C)C)[C@]3(C)O2)cc1
3 | CC(C)[C@H](NC(=O)[C@H](CCC(=O)O)NC(=O)[C@@H](N)CC(=O)O)C(=O)N[C@H](C(=O)N1CCC[C@H]1C(=O)N[C@@H](CCc1ccc(C2CCCCC2)cc1)B1O[C@@H]2C[C@@H]3C[C@@H](C3(C)C)[C@]2(C)O1)C(C)C
2 | CC(C)[C@H](NC(=O)[C@H](CCC(=O)O)NC(=O)[C@@H](N)CC(=O)O)C(=O)N[C@H](C(=O)N1CCC[C@H]1C(=O)N[C@@H](CCc1ccc(Cl)cc1)B1O[C@@H]2C[C@@H]3C[C@@H](C3(C)C)[C@]2(C)O1)C(C)C
2 | CC(C)[C@H](NC(=O)[C@H](CCC(=O)O)NC(=O)[C@@H](N)CC(=O)O)C(=O)N[C@H](C(=O)N1CCC[C@H]1C(=O)N[C@@H](CCc1ccc(C(F)(F)F)cc1)B1O[C@@H]2C[C@@H]3C[C@@H](C3(C)C)[C@]2(C)O1)C(C)C

biological target: T1, Neutrophil elastase (Homo sapiens, UniProt P08246); experiment: Inhibitory concentration against Human leukocyte Elastase
T1 sequence (P08246 whole entry): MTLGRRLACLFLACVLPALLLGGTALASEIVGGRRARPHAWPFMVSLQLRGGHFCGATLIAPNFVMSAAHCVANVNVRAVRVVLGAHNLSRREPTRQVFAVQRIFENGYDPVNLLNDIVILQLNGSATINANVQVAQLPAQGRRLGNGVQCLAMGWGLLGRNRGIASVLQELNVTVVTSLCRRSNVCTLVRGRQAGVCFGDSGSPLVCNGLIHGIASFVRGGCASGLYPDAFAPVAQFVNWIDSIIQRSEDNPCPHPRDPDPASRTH
Procedure, shortened: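 Human neutrophil elastase (stock 1 mg/mL in PBS with 10% glycerol) with MeO-Suc-Ala-Ala-Pro-Val-p-nitroanilide substrate in PBS at room temperature, DMSO ≤2%. Inhibitors were tested as pinanediol esters. Substrate hydrolysis was followed at 405 nm to derive kinetic parameters.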

IC50 [nM] | SMILES
1400 | CC(C)[C@H](NC(=O)[C@H](CCC(=O)O)NC(=O)[C@@H](N)CC(=O)O)C(=O)N[C@H](C(=O)N1CCC[C@@H]1C(=O)N[C@@H](CCc1ccc(Cl)cc1)B1O[C@@H]2C[C@@H]3C[C@@H](C3(C)C)[C@]2(C)O1)C(C)C
20 | CC[C@H](NC(=O)[C@H]1CCCN1C(=O)[C@@H](NC(=O)[C@@H](NC(=O)[C@H](CCC(=O)O)NC(=O)[C@@H](N)CC(=O)O)C(C)C)C(C)C)B1O[C@@H]2C[C@@H]3C[C@@H](C3(C)C)[C@]2(C)O1
60 | CC(C)C[C@H](NC(=O)[C@H]1CCCN1C(=O)[C@@H](NC(=O)[C@@H](NC(=O)[C@H](CCC(=O)O)NC(=O)[C@@H](N)CC(=O)O)C(C)C)C(C)C)B1O[C@@H]2C[C@@H]3C[C@@H](C3(C)C)[C@]2(C)O1
5000 | Cc1ccc(CC[C@H](NC(=O)[C@H]2CCCN2C(=O)[C@@H](NC(=O)[C@@H](NC(=O)[C@H](CCC(=O)O)NC(=O)[C@@H](N)CC(=O)O)C(C)C)C(C)C)B2O[C@@H]3C[C@@H]4C[C@@H](C4(C)C)[C@]3(C)O2)cc1
400 | CC(C)[C@H](NC(=O)[C@H](CCC(=O)O)NC(=O)[C@@H](N)CC(=O)O)C(=O)N[C@H](C(=O)N1CCC[C@@H]1C(=O)N[C@@H](CCc1ccc(C2CCCCC2)cc1)B1O[C@@H]2C[C@@H]3C[C@@H](C3(C)C)[C@]2(C)O1)C(C)C
7300 | CC(C)CCC[C@H](NC(=O)[C@H]1CCCN1C(=O)[C@@H](NC(=O)[C@@H](NC(=O)[C@H](CCC(=O)O)NC(=O)[C@@H](N)CC(=O)O)C(C)C)C(C)C)B1O[C@@H]2C[C@@H]3C[C@@H](C3(C)C)[C@]2(C)O1
